In brackets after ≈: the same amount, converted by molar mass. Like-named read-outs stand apart in the source and are kept apart here.
Legend:
S. pneumoniae R6 = test: MIC, microbroth dilution in Mueller-Hinton broth; format: cell-based; conditions: Streptococcus pneumoniae, R6, read-out: MIC SP
In short: (§1)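 CLSI broth microdilution in cation-adjusted Mueller-Hinton broth. Inocula were grown from MH agar colonies in MH broth, with a final inoculum of 10^5 CFU/ml. Test compound final range was 200–0.2 µg/ml, incubated 37°C for 18–20 h. MIC was the lowest concentration preventing visible growth. Runs were at least duplicate, and the mean MIC was reported.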

[1] = system: S. aureus -ATCC29213 (MSSA); test: MIC, microbroth dilution in Mueller-Hinton broth; format: cell-based; conditions: Staphylococcus aureus, read-out: MIC MSSA
In short: as §1

[2] = system: E. coli BW25113 ΔampC derivative JW4111-2; format: cell-based, Escherichia coli; conditions: for MIC: Escherichia coli, BW25113, read-out: MIC ECΔampC −
P. aeruginosa PA01 = test: MIC, microbroth dilution in Mueller-Hinton broth; format: cell-based, Pseudomonas aeruginosa; conditions: for MIC PA MH+BP/CCCP / MIC PA +: P. aeruginosa PA01; for MIC PA MH+BP/CCCP: MH broth with 30 µg/ml 2,2′-bipyridyl and 50 µg/ml CCCP; for MIC PA +: with clavulanic acid (6µg/ml); for MIC: Pseudomonas aeruginosa
E. coli BW25113 = test: MIC, microbroth dilution in Mueller-Hinton broth; format: cell-based, Escherichia coli; conditions: for MIC EC MH+BP/CCCP: MH broth with 30 µg/ml 2,2′-bipyridyl and 50 µg/ml CCCP; for MIC EC +: with clavulanic acid (6µg/ml); for MIC: Escherichia coli, BW25113, read-out: MIC EC, E. coli BW25113
P. mirabilis ATCC 25933 = test: MIC, microbroth dilution in Mueller-Hinton broth; format: cell-based; conditions: Proteus mirabilis, ATCC25933, read-out: MIC PM
B. subtilis ATCC23857 = test: MIC, microbroth dilution in Mueller-Hinton broth; format: cell-based; conditions: Bacillus subtilis, ATCC23857, read-out: MIC BS
In short: as §1

E. faecalis ATCC33186 = test: MIC, microbroth dilution in Mueller-Hinton broth; format: cell-based; conditions: Enterococcus faecalis, ATCC33186, read-out: MIC EF
In short: as §1

S. pyogenes ATCC700294 = test: MIC, microbroth dilution in Mueller-Hinton broth; format: cell-based; conditions: Streptococcus pyogenes, ATCC700294, read-out: MIC SPy
In short: as §1

[3] = system: E. coli BW25113 ΔtolC derivative JW5503-1; test: MIC, microbroth dilution in Mueller-Hinton broth; format: cell-based, Escherichia coli; conditions: for MIC: Escherichia coli
B. anthracis sterne = test: microbe, parasite or virus in culture; format: cell-based; conditions: Bacillus anthracis, read-out: MIC BA
S. aureus NRS 70 (MRSA) = test: MIC, microbroth dilution in Mueller-Hinton broth; format: cell-based; conditions: Staphylococcus aureus, MRSA|NRS70, read-out: MIC MRSA
In short: as §1

P. vulgaris ATCC 33420 = test: MIC, microbroth dilution in Mueller-Hinton broth; format: cell-based; conditions: Proteus vulgaris, ATCC33420, read-out: MIC PV
[4] = BW25113, read-out: MIC ECΔtolC MH
[5] = BW25113, read-out: MIC ECΔtolC MH+BP

SMILES | MIC (S. pneumoniae R6) [µg/mL] | MIC [1] [µg/mL] | MIC ECΔampC + [2] [µg/mL] | MIC PA MH+BP/CCCP (P. aeruginosa PA01) [µg/mL] | MIC (P. aeruginosa PA01; PA01, read-out: MIC PA) [µg/mL] | MIC (P. aeruginosa PA01; PA01, read-out: MIC PA MH) [µg/mL] | MIC (P. aeruginosa PA01; PA01, read-out: MIC PA MH+BP) [µg/mL] | MIC (P. aeruginosa PA01; PA01, read-out: MIC PA MH+CCCP) [µg/mL] | MIC EC MH+BP/CCCP (E. coli BW25113; E. coli BW25113) [µg/mL] | MIC (E. coli BW25113; Mueller-Hinton broth (Table 2)) [µg/mL] | MIC (P. mirabilis ATCC 25933) [µg/mL] | MIC (B. subtilis ATCC23857) [µg/mL] | MIC (E. faecalis ATCC33186) [µg/mL] | MIC (S. pyogenes ATCC700294) [µg/mL] | MIC ([3]; BW25113, read-out: MIC ECΔtolC) [µg/mL] | MIC [3, 4] [µg/mL] | MIC [3, 5] [µg/mL] | MIC (B. anthracis sterne) [µg/mL] | MIC (S. aureus NRS 70 (MRSA)) [µg/mL] | MIC (P. vulgaris ATCC 33420) [µg/mL] | further results
CC1(C)SC2C(NC(=O)C(NC(=O)C3=C(O)C(Cc4ccc(O)cc4)NC3=O)c3ccccc3)C(=O)N2C1C(=O)O (stereo not drawn) [Compound 2918] | 0.39 (≈ 0.672 µM) | 0.78 (≈ 1.34 µM) | 6.25 | 6.25 (≈ 10.8 µM) | 50 (≈ 86.1 µM) | 50 (≈ 86.1 µM) | 25 (≈ 43.1 µM) | 6.25 (≈ 10.8 µM) | 6.25 (≈ 10.8 µM) | 6.25 to 12.5 (≈ 10.8 to 21.5 µM) | 6.25 (≈ 10.8 µM) | 3.13 (≈ 5.39 µM) | 25 (≈ 43.1 µM) | 1.56 (≈ 2.69 µM) | 6.25 (≈ 10.8 µM) | 1.56 (≈ 2.69 µM) | 1.56 (≈ 2.69 µM) | 6.25 (≈ 10.8 µM) | 50 (≈ 86.1 µM) | 6.25 (≈ 10.8 µM) | MIC PA + (P. aeruginosa PA01): 6.25 µg/mL; MIC EC (E. coli BW25113; E. coli BW25113, Mueller-Hinton broth (Table 2)): 6.25 µg/mL (≈ 10.8 µM); MIC EC + (E. coli BW25113; E. coli BW25113): 12.5 µg/mL; MIC ECΔtolC MH+BP/CCCP ([3]; {}): 0.78 µg/mL (≈ 1.34 µM); MIC ECΔtolC MH+CCCP ([3]; {}): 0.78 µg/mL (≈ 1.34 µM)
CC1(C)SC2C(NC(=O)C(NC(=O)C3=C(O)CNC3=O)c3ccccc3)C(=O)N2C1C(=O)O (stereo not drawn) [Compound 2743] | < 0.2 | 0.78 (≈ 1.64 µM) | 6.25 | 3.13 (≈ 6.6 µM) | 25 (≈ 52.7 µM) | 25 (≈ 52.7 µM) | 12.5 (≈ 26.3 µM) | 6.25 (≈ 13.2 µM) | 12.5 (≈ 26.3 µM) | 200 (≈ 422 µM) | 3.13 (≈ 6.6 µM) | 0.78 (≈ 1.64 µM) | 12.5 (≈ 26.3 µM) | < 0.2 | 12.5 (≈ 26.3 µM) | 12.5 (≈ 26.3 µM) | 6.25 (≈ 13.2 µM) | 0.78 (≈ 1.64 µM) | 25 (≈ 52.7 µM) | 100 (≈ 211 µM) | MIC [2]: 12.5 µg/mL (≈ 26.3 µM); MIC PA + (P. aeruginosa PA01): 12.5 µg/mL; MIC (P. aeruginosa PA01; PA01, read-out: MIC PA −): 25 µg/mL (≈ 52.7 µM); MIC EC + (E. coli BW25113; E. coli BW25113): 12.5 µg/mL; MIC ECΔtolC MH+BP/CCCP ([3]; {}): 1.56 µg/mL (≈ 3.29 µM); MIC ECΔtolC MH+CCCP ([3]; {}): 3.13 µg/mL (≈ 6.6 µM)
CC(C)(C)OCC1NC(=O)C(C(=O)NC(C(=O)NC2C(=O)N3C2SC(C)(C)C3C(=O)O)c2ccccc2)=C1O (stereo not drawn) [Compound 1940] | 0.78 (≈ 1.39 µM) | 1.56 (≈ 2.78 µM) | 6.25 | 6.25 (≈ 11.1 µM) | 25 (≈ 44.6 µM) | 25 (≈ 44.6 µM) | 12.5 (≈ 22.3 µM) | 12.5 (≈ 22.3 µM) | 12.5 (≈ 22.3 µM) | 50 (≈ 89.2 µM) | 6.25 (≈ 11.1 µM) | 3.13 (≈ 5.58 µM) | 25 (≈ 44.6 µM) | 0.78 (≈ 1.39 µM) | 12.5 (≈ 22.3 µM) | 12.5 (≈ 22.3 µM) | 3.13 (≈ 5.58 µM) | 3.13 (≈ 5.58 µM) | 25 (≈ 44.6 µM) | 50 (≈ 89.2 µM) | MIC [2]: 12.5 µg/mL (≈ 22.3 µM); MIC PA + (P. aeruginosa PA01): 12.5 µg/mL; MIC (P. aeruginosa PA01; PA01, read-out: MIC PA −): 25 µg/mL (≈ 44.6 µM); MIC EC + (E. coli BW25113; E. coli BW25113): 12.5 µg/mL; MIC ECΔtolC MH+BP/CCCP ([3]; {}): 1.56 µg/mL (≈ 2.78 µM); MIC ECΔtolC MH+CCCP ([3]; {}): 6.25 µg/mL (≈ 11.1 µM)
CN1CC(O)=C(C(=O)NC(C(=O)NC2C(=O)N3C2SC(C)(C)C3C(=O)O)c2ccccc2)C1=O (stereo not drawn) [Compound 2742] | 1.56 (≈ 3.19 µM) | 1.56 (≈ 3.19 µM) | 12.5 | 6.25 (≈ 12.8 µM) | 25 (≈ 51.2 µM) | 25 (≈ 51.2 µM) | 12.5 (≈ 25.6 µM) | 12.5 (≈ 25.6 µM) | 12.5 (≈ 25.6 µM) | 100 (≈ 205 µM) | 6.25 (≈ 12.8 µM) | 3.13 (≈ 6.41 µM) | 25 (≈ 51.2 µM) | 1.56 (≈ 3.19 µM) | 12.5 (≈ 25.6 µM) | 12.5 (≈ 25.6 µM) | 6.25 (≈ 12.8 µM) | 6.25 (≈ 12.8 µM) | 100 (≈ 205 µM) | 100 (≈ 205 µM) | MIC [2]: 25 µg/mL (≈ 51.2 µM); MIC PA + (P. aeruginosa PA01): 12.5 µg/mL; MIC (P. aeruginosa PA01; PA01, read-out: MIC PA −): 25 µg/mL (≈ 51.2 µM); MIC EC + (E. coli BW25113; E. coli BW25113): 25 µg/mL; MIC ECΔtolC MH+BP/CCCP ([3]; {}): 1.56 µg/mL (≈ 3.19 µM); MIC ECΔtolC MH+CCCP ([3]; {}): 6.25 µg/mL (≈ 12.8 µM)
CC1(C)S[C@@H]2[C@H](NC(=O)C(C(=O)O)c3ccccc3)C(=O)N2[C@H]1C(=O)O (stereo partly drawn) [carbenicillin, reference compound] | < 0.2 | < 0.2 | – | 1.56 (≈ 4.12 µM) | 100 (≈ 264 µM) | 200 (≈ 529 µM) | 50 (≈ 132 µM) | 25 (≈ 66.1 µM) | 0.78 (≈ 2.06 µM) | 100 (≈ 264 µM) | 1.56 (≈ 4.12 µM) | < 0.2 | 3.13 (≈ 8.27 µM) | < 0.2 | 0.09 (≈ 0.238 µM) | 1.56 (≈ 4.12 µM) | 0.56 (≈ 1.48 µM) | < 0.2 | 6.25 (≈ 16.5 µM) | 100 (≈ 264 µM) | MIC ECΔtolC MH+CCCP ([3]; E. coli BW25113 ΔtolC JW5503-1, MH broth containing 50 µg/ml CCCP): 0.78 µg/mL (≈ 2.06 µM)

Reference: paper PMC5116011 (The Journal of antibiotics, 2016)
